# Screening results deposited in PubChem by several laboratories.
# bovine MsrA act: bovine methionine sulfoxide reductase A activation. purified bovine MsrA, absorbance read-out. activation, % at 10.6 µM. 360,000 compounds, 0.3% hits; in the data active means activation above about 7.5%
# AI-2 QS mod: modulates the Vibrio harveyi AI-2 quorum sensing system. Vibrio harveyi JMH597 AI-2 luminescence/OD600 ratio, 9 h; active compounds read low; strain lacks LuxN and CqsS sensors; 0 = neutral-control median. activity change, % at 7.5 µM. 300,000 compounds, 0.4% hits. AID 2094; in the data active means activity change below about -75%, passing the limit was not always enough;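 further: luminescence divided by OD600 gain over 9 h not by final OD600 alone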
# MsrA inhibitor: bovine MsrA inhibition | purified bovine MsrA, absorbance read-out | inhibition, % at 15.5 µM | 360,000 compounds, 0.75% hits | AID 651718; in the data active means inhibition above about 4.5%
# AHR activator: activators of human aryl hydrocarbon receptor | P35869 | 320,000 compounds, 2.5% hits | AHR-responsive luciferase reporter cells, luminescence | activation, % at 5 µM; in the data active means activation above about 47%
# HTR2A ag: activates the mouse 5-HT2A serotonin receptor; CHO-K1 mHTR2A beta-arrestin complementation, luminescence; percent of 30 µM serotonin response; activation, % at 7.6 µM; 360,000 compounds, 0.66% hits; AID 624169; P35363;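 active means activation above a run cutoff, the mean activation of all tested compounds plus 3 SD, cut at about 14% in these data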
# Target sequence (P35363 whole entry, looked up): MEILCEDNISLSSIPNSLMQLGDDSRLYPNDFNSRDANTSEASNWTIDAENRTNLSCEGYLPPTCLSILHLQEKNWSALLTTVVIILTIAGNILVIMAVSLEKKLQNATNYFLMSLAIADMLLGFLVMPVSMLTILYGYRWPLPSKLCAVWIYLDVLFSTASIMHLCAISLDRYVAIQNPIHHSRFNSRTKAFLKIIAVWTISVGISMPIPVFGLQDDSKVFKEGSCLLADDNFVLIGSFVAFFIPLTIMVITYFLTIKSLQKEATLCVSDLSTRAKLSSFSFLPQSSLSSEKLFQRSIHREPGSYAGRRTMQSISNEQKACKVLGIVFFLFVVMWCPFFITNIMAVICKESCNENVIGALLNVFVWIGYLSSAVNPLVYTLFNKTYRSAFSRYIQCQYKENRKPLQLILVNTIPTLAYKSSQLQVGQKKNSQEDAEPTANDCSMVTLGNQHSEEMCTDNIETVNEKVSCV
# TbMetRS inhib: blocks T. brucei methionyl-tRNA synthetase activity; purified T. brucei MetRS, ATP depletion, Kinase-Glo luminescence; inhibition, % at 11.9 µM; 360,000 compounds, 0.4% hits;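 active means inhibition above a per-plate cutoff of the control wells' mean inhibition plus 3 SD, cut at about 5.5% in these data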
#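 Dosing: 11.9 µM single point; system: parasite MetRS enzyme; technique: luminescence of leftover ATP; times: 15 min enzyme-compound preincubation, 2 h reaction, 10 min detection, 25 °C; replicates: each compound tested once; read-out basis: percent inhibition relative to median high and low control wells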
# Hits are given with their value; - = inactive; . = no result shown. Only some compounds are listed: those with a hit (about 4.4% of all), similar ones and a draw of the others.
SMILES,bovine MsrA act,AI-2 QS mod,MsrA inhibitor,AHR activator,HTR2A ag,TbMetRS inhib
COc1cccc(-n2nnnc2S(C)(=O)=O)c1,-,-87,.,-,-,-
COc1ccc(N2CCN(C(=O)Cn3nnc(-c4cccs4)n3)CC2)cc1,-,-,-,-,-,-
O=C(Nc1cccc(Cl)c1)Nc1csc([N+](=O)[O-])c1,-,-91,-,-,-,-
CCOC(=O)Nc1sc2nc(C)cc(C)c2c1-n1cccc1,-,-,-,70,-,-
Cc1cc(Nc2ccccc2)n(-c2ccccc2)n1,-,-,-,-,-,-
CC(=O)c1cnn(-c2cc(Oc3cccc(C)c3)ncn2)c1C,-,-,-,-,-,-
Cn1ncc2c(N3CCC(Cc4ccccc4)CC3)ncnc21,-,-,-,73,-,-
COCCCN1C(=O)C(CC(=O)NCCCN(C)C)CC(C(=O)N2CCCCCC2)=C1C (centres undefined),-,.,-,.,-,-
Cc1ccc(S(=O)(=O)N(C)C)cc1NC(=O)COC(=O)CN1C(=O)c2ccccc2C1=O,-,.,-,-,-,-
O=C(Nc1ccc(Br)cc1)c1cccn1-c1ncc(C(F)(F)F)cc1Cl,-,-,-,62.3,-,-
CCc1nc(N2CCCCC2C)c2oc3ccccc3c2n1 (centres undefined),-,-,-,48,-,-
Cc1noc(C)c1CN1C(=O)c2ccc([N+](=O)[O-])cc2C1=O,-,-,-,-,-,-
COc1ccc(OC)c(S(=O)(=O)NC(=O)C2(C)CCN2C(=O)c2ccco2)c1 (centres undefined),-,.,-,.,-,-
O=C1C=CC(=O)N1c1cccc(-c2ccccc2)c1,-,-212,-,-,-,-
Nc1c(-c2ccc(Cl)cc2)cnn1-c1cc(C(F)(F)F)cc(C(F)(F)F)c1,-,-,-,-,-,-
CCN(CC)C(=O)c1sc(NC(=O)c2ccc3c(c2)OCO3)c(C#N)c1C,-,-,-,-,-,-
CCOc1[nH]n(-c2ccc(Cl)cc2)c(=O)c1C=NCc1cccnc1,-,-,-,56,-,-
COc1cccc(C(=O)NCC2CCN(C(=O)C(=O)c3cc4ccccc4o3)CC2)c1,.,.,-,.,.,.
Brc1ccc(CSc2nnc(-c3ccco3)o2)cc1,-,-,-,-,-,-
O=C(NCCCN1CCOCC1)c1cc(-c2ccc(Br)cc2)nc2ccccc12,-,-,-,75,-,-
O=C(NCCCN1CCOCC1)c1cc(-c2ccccc2)nc2ccccc12,-,-,-,-,-,-
O=C1CC(NCc2cccs2)C(=O)N1c1ccc(Cl)cc1 (centres undefined),-,-,-,72,-,-
Cc1nc2nc(-c3ccc(Cl)cc3)nn2c(C)c1Cl,.,-,.,53,.,.
Nc1ncnc2c1ncn2[C@@H]1O[C@H](CNCc2ccc(OCC(=O)Nc3ccccn3)cc2)[C@@H](O)[C@H]1O,-,.,-,-,-,-
COc1cccc2sc(Nc3nnc(-c4ccc(F)cc4)o3)nc12,-,-,-,65.6,-,-
SMILES,bovine MsrA act,AI-2 QS mod,MsrA inhibitor,AHR activator,HTR2A ag,TbMetRS inhib
COc1ccc(NC(=O)Nc2ccon2)c(OC)c1,-,-,-,56,-,-
COc1cc2sc3ccc(-c4ccc(CN5CCOCC5)cc4)cc3c(=O)c2cc1OC,-,.,-,52,-,-
COc1ccc(-c2csc(NC(=O)CSc3n[nH]c(N)n3)n2)cc1,-,-,-,49,-,-
CC1(C)Oc2ccc3ccc(=O)oc3c2/C(=C/Nc2ccc(O)cc2)C1=O,-,-,-,-,-,-
Nc1cc2nsnc2cc1Br,-,-,-,-,-,12.2
CN(C)c1ccc(NC(=O)CSc2nnc(-c3cnccn3)n2C)cc1,-,-,-,51,-,-
Cc1c(NS(=O)(=O)c2cccc(C(=O)Nc3cccc(F)c3)c2)c(=O)n(-c2ccccc2)n1C,-,.,-,.,-,-
COCCN(C(=O)COC(=O)c1nc(Cl)ccc1Cl)c1c(N)n(Cc2ccccc2)c(=O)[nH]c1=O,-,-,-,-,-,-
N#CC1=C(SCC(=O)Nc2cccc3cccnc23)NC(=O)C(C#N)C12CCCCC2 (centres undefined),-,-,-,-,16,-
COc1ccc(NC(=O)c2ccc3ccccc3c2)cc1,-,-,-,57.8,-,-
O=C(CC[C@H]1O[C@@H](n2cnc3c(NC(=O)c4ccccc4)ncnc32)[C@H](O)[C@@H]1O)N[C@@H](CO)Cc1c[nH]c2ccccc12,-,.,-,.,-,-
COc1ccc(OCC(O)CN2CCCCC2)cc1 (centres undefined),-,-,-,-,-,-
COc1ccc(-c2nnn(-c3cc(Cl)cc(Cl)c3)c2N)cc1,-,-,-,-,-,-
COc1ccc(NC(=O)Nc2ccc3c(c2)C(=O)N([C@H](C)CO)C[C@H](C)[C@@H](CN(C)C(=O)Nc2ccc(OC)cc2)O3)cc1,-,.,-,-,-,-
CC1(C)CC(=O)C(C(N)=NC(=O)c2ccccc2)=C(O)C1,-,-,-,-,-,-
C/C(=N\Nc1nc(C)cc(-c2ccccc2)n1)c1cccc(N)c1,-,-,-,49,-,-
COc1ccc(NC(=S)N(CCc2c(C)[nH]c3ccc(C)cc23)Cc2cccs2)cc1,-,-,-,64,-,-
COc1ccc(Br)cc1C(=O)Nc1cccc(C)c1,-,-,-,50,-,-
CCS(=O)(=O)c1nc(S(=O)(=O)c2ccc(C)cc2)c(N2CCCC2)s1,-,-,-,-,-,-
COc1ccc(CNC(=O)CNC(=O)CNS(=O)(=O)c2ccc(C)c(C)c2)cc1,-,-,-,-,-,-
COc1ccc(COC(=O)c2sc3nc4n(c(=O)c3c2C)CCC4)cc1,-,-,-,-,-,-
CC[n+]1c(/C=C/Nc2ccccc2)oc2ccccc21,-,-,-,109,-,-
C[C@H](CO)N1C[C@H](C)[C@@H](CN(C)S(=O)(=O)c2ccccc2F)Oc2ncc(C#Cc3cccnc3)cc2C1=O,-,.,-,.,-,-
N#Cc1ccc(OCC(=O)n2cc(C(=O)c3cc(Cl)cc(Cl)c3O)cn2)cc1,.,-,.,70,.,.
O=C1Nc2c(Cl)cc(Cl)cc2C12Nc1ccccc1S2 (centres undefined),.,.,-,.,.,.
SMILES,bovine MsrA act,AI-2 QS mod,MsrA inhibitor,AHR activator,HTR2A ag,TbMetRS inhib
COC(=O)c1ccc(/C=C2\CCn3c2nc2cc(C(=O)O)ccc2c3=O)cc1,-,-,.,-,-,-
COc1cc(OC)cc(-c2cc(N)n(S(=O)(=O)Cc3ccccc3)n2)c1,-,-,-,63,-,-
O=c1cc(-c2ccccc2Cl)oc2c(Br)ccc(O)c12,-,-,-,47.4,-,-
O=C(NNc1nc2ccccc2s1)c1ccc(F)cc1,-,-77,-,54,-,-
COc1ccc(S(=O)(=O)N2CCOCC2)cc1NC(=O)CCNC(=O)c1ccc([N+](=O)[O-])cc1,-,.,-,-,-,-
COC(=O)c1c(-c2ccc(OC)cc2)c2c(c3c4cc(OC)ccc4n(C(=O)c4ccccc4)c13)C(=O)N(C)C2,.,.,-,.,.,.
CCN=c1scc(C)n1/N=C/c1cc(Br)c(O)c(OC)c1,-,-,-,48.7,-,-
CCC1CCCCN1CCCNC(=O)c1ccc(CS(=O)(=O)c2ccc(Br)cc2)o1 (centres undefined),-,-,-,-,-,-
Cn1/c(=N/NC(=O)c2ccccc2F)sc2ccccc21,-,-,-,70,-,-
CSc1ccccc1OCc1cc(C(=O)N2CCSCC2)no1,-,-,-,-,-,-
COc1c(F)c(F)c(C(=O)Nc2ccccc2N2CCN(C(=O)C(C)C)CC2)c(F)c1F,-,-,-,-,-,-
O=c1[nH]c(/C=C2\C=Nc3ccccc32)c(O)n1Cc1ccccc1F,-,-,-,-,-,-
CCn1c(/C=C/c2cccc([N+](=O)[O-])c2)nc2ccccc2c1=O,-,-,-,68.1,-,-
